Data on 17 compounds can be found in ChEMBL document CHEMBL1123479, “Substituted 1,3,4-thiadiazoles with anticonvulsant activity. 2. Aminoalkyl derivatives” (J Med Chem, 1986).

The species named for data set [1] is Mus musculus. Briefly: Compound was evaluated for anticonvulsant activity in mice against electroshock seizures. The format is functional. The gist of the method:
(§1)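 Mouse screen with oral dosing; the ED50 is given in mg/kg, po. Signs of sedation, ataxia, loss of righting reflex and death were noted after oral dosing before anticonvulsant testing.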

The species named for data set [2] is Mus musculus. Briefly: Compound was evaluated for anticonvulsant activity in mice against metrazole seizures. The format is functional. The gist of the method:
as §1

Data set [3] relates to Mus musculus. As to the kind of experiment: Compound was evaluated for inhibition of hind limb tonus (anticonvulsant activity) in mouse maximal metrazole seizures (MMS) after peroral administration. Format: functional. Conditions: Hindlimb, po.
The species entered for data set [4] is Mus musculus. Briefly: Compound was evaluated for inhibition of hind limb tonus (anticonvulsant activity) in mouse. The format is functional, Hindlimb. The gist of the method: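 Maximal electroshock in mice, ip dosing. The ED50 (mg/kg) is for blocking hind limb tonic extension at each compound's time of peak effect, which was determined in min. 95% confidence limits are reported.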

The nature of data set [5]: Compound was tested for rotarod test in mice and TD50 value at which 50% of trained animals fall off rotarod was reported. Format: organism-based. As to conditions: mouse, in vivo. The gist of the method:
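Mice trained on the rotorod, then dosed po (tested at 1 h) or ip (tested at time of peak anticonvulsant effect). Neurotoxicity scored as falling off the rod.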

For data set [6], the species on record is Mus musculus. Briefly: Compound was evaluated for inhibition of hind limb tonus (anticonvulsant activity ) in mouse. Format: functional, Hindlimb. In outline: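 Maximal electroshock in mice, scoring abolition of hind-limb tonic extension. Compound given ip and tested at its time of peak effect. ED50 in mg/kg reported with 95% confidence limits.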

A word on the ED50: it is the midpoint of the dose-response relation. Low readings indicate greater potency, high ones weaker potency. On to `NCCc1nnc(-c2ccccc2-c2ccccc2)s1`, for which the median effective dose (ED50) came out at 50 mg/kg in data set [1] and 68 mg/kg in data set [2].

For the compound `CC(C)NCc1nnc(-c2ccccc2-c2ccccc2)s1`, the median effective dose (ED50) in data set [1] turned out to be 23 mg/kg; in data set [2], 35 mg/kg.

On to `CNCc1nnc(-c2ccccc2)s1`, for which the 50% effective dose (ED50) in data set [1] and in data set [2] was over 200 mg/kg each time.

As to `NCCCc1nnc(-c2ccccc2-c2ccccc2)s1`, the ED50 in data set [1] and in data set [2] was over 200 mg/kg each time.

`CC(N)c1nnc(-c2ccccc2-c2ccccc2)s1` (centres undefined): the 50% effective dose (ED50) in data set [1] was determined as 21 mg/kg; in data set [2], 32 mg/kg.

With `NCc1nnc(-c2ccccc2-c2ccccc2)s1`, the ED50 in data set [3] worked out at 20 mg/kg. Also, in data set [4], the Peak effect time is 10 min.

The compound `CCCCCCOc1ccccc1-c1nnc(CNC)s1` registered an ED50 in data set [1] of 44 mg/kg.

Turning to `Cc1ccccc1NCc1nnc(-c2ccccc2-c2ccccc2)s1`, the ED50 in data set [1] and in data set [2] was over 200 mg/kg in each case.

On to `NCc1nnc(Cc2ccccc2)s1`, for which the figures for the ED50 in data set [1] and in data set [2] were 110 mg/kg and 200 mg/kg, respectively.

`CN(C)Cc1nnc(-c2ccccc2-c2ccccc2)s1`: the 50% effective dose (ED50) in data set [1] was 32 mg/kg; in data set [2] it was 35 mg/kg.

In the case of `c1ccc(CNCc2nnc(-c3ccccc3-c3ccccc3)s2)cc1`, the ED50 was 37 mg/kg in data set [1] and 29 mg/kg in data set [2].

For the compound `CNCc1nnc(-c2ccccc2-c2ccccc2)s1`, the ED50 in data set [1] was found to be 25 mg/kg; in data set [2], 20 mg/kg.

With `NCc1nnc(Cc2ccccc2-c2ccccc2)s1`, it took a dose of 30 mg/kg to reach the 50% effect level in data set [1] (ED50).

`CCCCCCOc1ccccc1-c1nnc(CN)s1`: the ED50 in data set [1] worked out at 34 mg/kg.

In data set [4], `NC(=O)N1c2ccccc2C=Cc2ccccc21` [CARBAMAZEPINE] yielded a Peak effect time of 20 min.

The term TD50 denotes the 50% point of the dose-response relation for the toxic effect studied. Higher therefore signals harm only at a large dose. Compound `CCC1(c2ccccc2)C(=O)NC(=O)NC1=O` [PHENOBARBITAL] registered a TD50 in data set [5] of 86 mg/kg. In data set [6], this compound gave a Peak effect time of 30 min.

The compound `O=C1NC(=O)C(c2ccccc2)(c2ccccc2)N1` [PHENYTOIN] displayed a Peak effect time in data set [6] of 60 min.
